Results: PubChem BioAssay
A number with no mark means an inactive call. Activity calls are given as the source filed them.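 How the source made its calls, unless noted: active means growth inhibition above 25% in both replicates, a cutoff set 3 SD above the mean; inconclusive means above 25% in only one replicate; inactive means the rest.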

Test: OD615 S. cerevisiae growth inhibition, permissive medium, pilot counter-assay, permissive growth control for S. cerevisiae lifespan shortening project (AID 705)
Conditions: OD615, 24 h, at 10 µM, hits give high values
In short: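 System: S. cerevisiae with engineered DeaD lifespan system. Medium: SC raffinose/galactose permissive medium. Doses: single compound dose of 10 µM, 0.25% DMSO final. Schedule: 24 h exposure, 30 °C. Measured by: OD615 turbidity read. Read-out: growth inhibition.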

Point of comparison: CC(C)NS(=O)(=O)c1ccc(CCC(=O)NCc2cccnc2)cc1, growth inhibition 2.32%. Against it:
- COC(=O)c1ccc(Cl)c(NC(=O)NC2CCCCC2)c1 — lower, -15.1%
- COc1ccccc1OCC(=O)Nc1ccc(S(=O)(=O)NC(C)=O)cc1 — lower, -17%
- O=C(CSc1nc(-c2ccco2)cc(C(F)(F)F)n1)NC1CCCC1 — lower, -9.81%
- Cc1ccc(-n2c(C)cc(C(=O)OCC(=O)N(C)C3CCS(=O)(=O)C3)c2C)cc1 (stereo not given) — lower, -15.9%
- CC1c2[nH]c3ccccc3c2CCN1S(C)(=O)=O (stereo not given) — higher, 2.66%
- CCOC(=O)C1CCCN(C(=O)CN(c2ccc(OC)cc2)S(=O)(=O)c2c(C)noc2C)C1 (stereo not given) — lower, -7.31%
- O=S(=O)(NCCO)c1cccc2cccnc12 — lower, -8.73%
- O=c1[nH]c2ccc(Cl)cc2c(-c2ccccc2)c1N1CCOCC1 — lower, -4.65%
- CC1Cc2ccccc2N1C(=O)CSC1=NCCS1 (stereo not given) — higher, 7.58%
- COc1cccc(-n2c(Cc3cc(=O)[nH]c(=O)[nH]3)nnc2SCC(=O)N2CCCCC2)c1 — lower, -2.5%
- Cc1csc2nc(CNS(=O)(=O)c3ccc(-c4ccccc4)cc3)cn12 — lower, -8.76%
- CC(=O)Nn1cc2c(=O)n(C)c(=O)n(C)c2c1 — lower, -5.47%
- O=C(CCc1nc2ccccc2[nH]1)N1CCc2ccccc2C1 — lower, -11.6%
- Cc1cc2cc(CCNC(=O)c3c(-c4ccccc4Cl)noc3C)c(=O)[nH]c2cc1C — lower, -14.1%
- Cc1ccc2c(c1)c1c(n2CC(O)CN2C(=O)CNC2=O)C(=O)CCC1 (stereo not given) — higher, 3.38%
- CCOC(=O)C1=C2N(C)c3ccccc3N2CCC1=O — higher, 8.71%
- CN(CC(=O)N1CC=C(c2ccccc2)CC1)S(=O)(=O)c1ccc2c(c1)c(=O)n(C)c(=O)n2C — lower, -1.64%
- CC1Cc2ccccc2N1C1=NS(=O)(=O)c2ccccc21 (stereo not given) — lower, -3.44%
- CCOC(=O)N1CCC(NC(=O)c2csc3c2CCCC3)CC1 — lower, -3.1%
- COC(=O)NCC(c1cccnc1)N1CCN(c2ccccc2F)CC1 (stereo not given) — lower, -5.28%
- Cc1nc2ccccc2n1-c1ccccc1 — lower, -0.46%
- Cc1cc(-c2ccccc2)n2ncc(C#N)c2n1 — lower, -0.51%
- CSC1=NCCN1C(=O)COc1ccccc1 — higher, 5.44%
- COC(=O)c1ccccc1NC(=O)CSc1nccn1C — lower, -3.94%
- N#Cc1nc(-c2ccccc2F)oc1NCc1ccccc1 — lower, -4.66%
- OC(C#CCN1CCCC1)c1ccccc1 (stereo not given) — lower, -1.08%
- COC(=O)c1ccc(CSc2ncn[nH]2)o1 — lower, -2.62%
- COc1cc(/C=N/n2cnnc2)ccc1OC(=O)c1ccncc1 — lower, -13.9%
- Cc1cc(NC(=O)CSCCc2ccncc2)no1 — lower, -9.54%
- C=CCn1c(SCc2ccc(F)cc2)nc2c1c(=O)[nH]c(=O)n2C — lower, -8.99%
- Cn1c(NC(=O)CC(C)(C)C)cc(=O)n(C)c1=O — lower, -2.31%
- O=C(CSc1n[nH]c(-c2ccccc2)n1)c1ccccc1 — lower, -0.485%
- Cc1cc(C(=O)NCC2CCCO2)n(-c2ccccc2)n1 (stereo not given) — lower, -0.68%
- COC(=O)CSc1nc2ccccc2nc1SCC(=O)OC — lower, -11.7%
- COC(=O)C1=C(C)N(c2cc(Cl)cc(Cl)c2)C(=O)C1 — lower, -2.8%
- CC(=O)c1c(C)[nH]c(C(=O)Nc2cc(C)ccc2C)c1C — higher, 8.06%
- COc1cc(CN2CCN(c3cccc(C)c3C)CC2)cc(Br)c1O — lower, -4.04%
- Cn1c(SCC(=O)Nc2ccccc2F)nnc1-c1cccnc1 — lower, -5.35%
- Cc1ccc(OCCn2c(C)c(/C=N/n3cnnc3)c3ccccc32)cc1 — higher, 8.46%

Test: Restrictive medium S. cerevisiae growth inhibition, OD615, pilot screen of yeast lifespan reduction project, restrictive growth control (AID 706;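 active means growth inhibition above a set limit, 3 SD over mean compound inhibition, in both replicates, cut at about 43% in these data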;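 further: modified DeaD lifespan yeast strain shifted to restrictive glucose medium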)
Conditions: OD615, 48 h, at 10 µM, hits give high values
In short: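 Assay system – genetically modified Saccharomyces cerevisiae, DeaD replicative lifespan assay strain · Medium – CSMM-D glucose medium · Doses – 10 µM compound, 0.25% DMSO · Times – 4 h pre-incubation, 48 h exposure at 30 °C · Signal – optical density at 615 nm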

Point of comparison: Cc1cc2cc(CCNC(=O)c3c(-c4ccccc4Cl)noc3C)c(=O)[nH]c2cc1C, growth inhibition -2.13%. Against it:
- COC(=O)c1ccc(Cl)c(NC(=O)NC2CCCCC2)c1 — lower, -5.54%
- COc1ccccc1OCC(=O)Nc1ccc(S(=O)(=O)NC(C)=O)cc1 — lower, -5.72%
- O=C(CSc1nc(-c2ccco2)cc(C(F)(F)F)n1)NC1CCCC1 — higher, 5.25%
- Cc1ccc(-n2c(C)cc(C(=O)OCC(=O)N(C)C3CCS(=O)(=O)C3)c2C)cc1 (stereo not given) — lower, -17.3%
- CC1c2[nH]c3ccccc3c2CCN1S(C)(=O)=O (stereo not given) — higher, 14.2%
- CCOC(=O)C1CCCN(C(=O)CN(c2ccc(OC)cc2)S(=O)(=O)c2c(C)noc2C)C1 (stereo not given) — lower, -7.06%
- CC(C)NS(=O)(=O)c1ccc(CCC(=O)NCc2cccnc2)cc1 — lower, -6.38%
- O=S(=O)(NCCO)c1cccc2cccnc12 — lower, -10.2%
- O=c1[nH]c2ccc(Cl)cc2c(-c2ccccc2)c1N1CCOCC1 — higher, -0.51%
- COc1cccc(-n2c(Cc3cc(=O)[nH]c(=O)[nH]3)nnc2SCC(=O)N2CCCCC2)c1 — higher, -0.925%
- Cc1csc2nc(CNS(=O)(=O)c3ccc(-c4ccccc4)cc3)cn12 — higher, 7%
- CC(=O)Nn1cc2c(=O)n(C)c(=O)n(C)c2c1 — higher, 1.6%
- O=C(CCc1nc2ccccc2[nH]1)N1CCc2ccccc2C1 — lower, -12.5%
- Cc1ccc2c(c1)c1c(n2CC(O)CN2C(=O)CNC2=O)C(=O)CCC1 (stereo not given) — higher, 7.05%
- CCOC(=O)C1=C2N(C)c3ccccc3N2CCC1=O — higher, 4.85%
- CN(CC(=O)N1CC=C(c2ccccc2)CC1)S(=O)(=O)c1ccc2c(c1)c(=O)n(C)c(=O)n2C — lower, -12.2%
- CC1Cc2ccccc2N1C1=NS(=O)(=O)c2ccccc21 (stereo not given) — lower, -25.5%
- CCOC(=O)N1CCC(NC(=O)c2csc3c2CCCC3)CC1 — lower, -14.7%
- COC(=O)NCC(c1cccnc1)N1CCN(c2ccccc2F)CC1 (stereo not given) — higher, -1.77%
- Cc1nc2ccccc2n1-c1ccccc1 — higher, 10.2%
- Cc1cc(-c2ccccc2)n2ncc(C#N)c2n1 — higher, 2.26%
- CSC1=NCCN1C(=O)COc1ccccc1 — lower, -6.09%
- COC(=O)c1ccccc1NC(=O)CSc1nccn1C — higher, 2.94%
- N#Cc1nc(-c2ccccc2F)oc1NCc1ccccc1 — higher, 11.3%
- OC(C#CCN1CCCC1)c1ccccc1 (stereo not given) — lower, -5.8%
- COC(=O)c1ccc(CSc2ncn[nH]2)o1 — higher, 3.27%
- COc1cc(/C=N/n2cnnc2)ccc1OC(=O)c1ccncc1 — lower, -15.2%
- Cc1cc(NC(=O)CSCCc2ccncc2)no1 — lower, -5.15%
- C=CCn1c(SCc2ccc(F)cc2)nc2c1c(=O)[nH]c(=O)n2C — lower, -8.69%
- Cn1c(NC(=O)CC(C)(C)C)cc(=O)n(C)c1=O — lower, -7.82%
- O=C(CSc1n[nH]c(-c2ccccc2)n1)c1ccccc1 — higher, 16.9%
- Cc1cc(C(=O)NCC2CCCO2)n(-c2ccccc2)n1 (stereo not given) — lower, -2.33%
- COC(=O)CSc1nc2ccccc2nc1SCC(=O)OC — lower, -9.89%
- COC(=O)C1=C(C)N(c2cc(Cl)cc(Cl)c2)C(=O)C1 — lower, -18.3%
- CC(=O)c1c(C)[nH]c(C(=O)Nc2cc(C)ccc2C)c1C — lower, -8.57%
- COc1cc(CN2CCN(c3cccc(C)c3C)CC2)cc(Br)c1O — higher, 0.7%
- Cn1c(SCC(=O)Nc2ccccc2F)nnc1-c1cccnc1 — lower, -5.78%
- Cc1ccc(OCCn2c(C)c(/C=N/n3cnnc3)c3ccccc32)cc1 — higher, 22.9%

For CC1Cc2ccccc2N1C(=O)CSC1=NCCS1 (stereo not given), the growth inhibition was 50.5% (active).
